For orientation: Ki means the equilibrium dissociation constant of an inhibitor or competing ligand from its target.

Data on four compounds can be found in ChEMBL document CHEMBL1131413, “Mutational evidence for a common kappa antagonist binding pocket in the wild-type kappa and mutant mu[K303E] opioid receptors” (J Med Chem, 1998).

Assay [1] deals with Kappa-type opioid receptor (Rattus norvegicus) (UniProt P34975). In words: Effect on binding affinity of mutational exchange of Glu297 in the Opioid receptor kappa 1 in transiently expressed […] cells activity expressed as binding ratio with nor-BNI.
Kappa-type opioid receptor (Rattus norvegicus), sequence (P34975 whole entry): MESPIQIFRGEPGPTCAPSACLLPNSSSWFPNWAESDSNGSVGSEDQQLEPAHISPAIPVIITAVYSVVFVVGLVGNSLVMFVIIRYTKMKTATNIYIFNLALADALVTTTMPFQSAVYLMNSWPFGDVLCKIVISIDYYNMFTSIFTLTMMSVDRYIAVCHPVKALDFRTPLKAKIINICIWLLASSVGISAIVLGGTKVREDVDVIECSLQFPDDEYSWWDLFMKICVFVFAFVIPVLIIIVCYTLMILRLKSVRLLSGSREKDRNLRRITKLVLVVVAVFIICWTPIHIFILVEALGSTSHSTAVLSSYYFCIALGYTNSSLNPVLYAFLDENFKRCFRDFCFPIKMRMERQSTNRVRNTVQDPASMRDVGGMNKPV
In assay [2] the target is Kappa-type opioid receptor (Rattus norvegicus, UniProt P34975). Put plainly: Effect on binding affinity of mutational exchange of Glu297 in the Opioid receptor kappa 1 in transiently expressed […] cells activity expressed as binding affinity. It counts as cell-based.
Kappa-type opioid receptor (Rattus norvegicus, UniProt P34975), sequence (P34975 whole entry, looked up): as the sequence (P34975 whole entry) above
For assay [3], the target named is Kappa-type opioid receptor (Rattus norvegicus, UniProt P34975, E297K). In words: Mutant factor of the compound against kappa[E297K] with Opioid receptor kappa 1 for binding affinity.
Kappa-type opioid receptor (Rattus norvegicus, UniProt P34975, E297K), sequence (P34975 whole entry E297K): as the sequence (P34975 whole entry) above, with E297K counted along it
For a further assay, the target named is Mu-type opioid receptor (Rattus norvegicus, UniProt P33535). In words: Effect on binding affinity of mutational exchange of Lys303 in the Opioid receptor mu 1 in transiently expressed […] cells activity expressed as binding affinity. The class given is cell-based.
Mu-type opioid receptor, sequence (P33535 whole entry, looked up): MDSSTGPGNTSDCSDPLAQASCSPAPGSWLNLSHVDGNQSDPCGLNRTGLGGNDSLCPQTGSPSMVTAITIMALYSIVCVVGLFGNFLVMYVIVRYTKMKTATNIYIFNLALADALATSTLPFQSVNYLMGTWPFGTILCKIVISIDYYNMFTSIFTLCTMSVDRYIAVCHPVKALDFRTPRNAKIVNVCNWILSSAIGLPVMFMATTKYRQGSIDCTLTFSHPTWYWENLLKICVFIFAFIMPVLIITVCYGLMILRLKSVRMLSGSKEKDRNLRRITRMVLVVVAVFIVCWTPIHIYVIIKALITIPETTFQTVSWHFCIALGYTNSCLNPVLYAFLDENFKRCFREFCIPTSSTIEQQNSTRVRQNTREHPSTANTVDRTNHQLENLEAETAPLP
Assay [4] addresses Kappa-type opioid receptor (Cavia porcellus) (UniProt P41144). In words: Opioid antagonist potencies against Opioid receptor kappa 1 from guinea pig ileum employing ethylketazocine (EKC) as agonist. It counts as functional, tissue-based. The gist of the method:
(§1)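 Electrically stimulated guinea-pig ileal longitudinal muscle. Antagonist at 100 nM was incubated 15 min before agonist (ethylketazocine for kappa, morphine for mu). Ke = [antagonist]/(IC50 ratio − 1), where the IC50 ratio is agonist IC50 with antagonist over agonist IC50 alone in the same preparation. Ke is the mean of at least three IC50 ratios.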

Assay [5] concerns the target Delta-type opioid receptor (Mus musculus) (UniProt P32300). Put plainly: Opioid antagonist potencies against Opioid receptor delta 1 from mouse vas-deferens preparation employing [D-Ala2,D-Leu5]enkephalin (DADLE) as agonist. The class given is functional. Summed up: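 Electrically stimulated mouse vas deferens. Antagonist at 100 nM was incubated 15 min before the agonist DADLE. Ke = [antagonist]/(IC50 ratio − 1), using agonist IC50 with versus without antagonist in the same preparation. Ke is from an average of at least three IC50 ratios.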

Assay [6] addresses Mu-type opioid receptor (Cavia porcellus) (UniProt P97266). Put plainly: Opioid antagonist potencies against Opioid receptor mu 1 from guinea pig ileum employing morphine(M) as agonist. The class given is functional, tissue-based. The gist of the method:
as §1

Assay [7] deals with Opioid receptors; delta & kappa (Homo sapiens) (UniProt P41145+P41143). Put plainly: Ratio of Ke value to kappa receptor to that of delta receptor. It counts as protein assay. The gist of the method: (§2)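 Selectivity ratios were taken from Ke values measured in smooth muscle (100 nM antagonist, 15 min preincubation). Kappa Ke came from guinea-pig ileum with ethylketazocine, mu Ke from guinea-pig ileum with morphine, and delta Ke from mouse vas deferens with DADLE.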
Opioid receptors; delta & kappa (Homo sapiens), sequence (P41143 whole entry, looked up): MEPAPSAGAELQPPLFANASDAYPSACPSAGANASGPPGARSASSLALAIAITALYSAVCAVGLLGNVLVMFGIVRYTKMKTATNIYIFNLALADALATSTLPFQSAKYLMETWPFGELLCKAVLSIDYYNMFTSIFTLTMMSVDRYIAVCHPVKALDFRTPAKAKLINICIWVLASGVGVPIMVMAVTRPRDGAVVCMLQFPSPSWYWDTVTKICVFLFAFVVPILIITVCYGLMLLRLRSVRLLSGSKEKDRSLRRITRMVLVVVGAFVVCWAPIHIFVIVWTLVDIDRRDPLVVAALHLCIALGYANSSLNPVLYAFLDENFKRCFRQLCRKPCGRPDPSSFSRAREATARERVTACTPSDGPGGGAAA
Opioid receptors; delta & kappa (Homo sapiens), sequence (P41145 whole entry, looked up): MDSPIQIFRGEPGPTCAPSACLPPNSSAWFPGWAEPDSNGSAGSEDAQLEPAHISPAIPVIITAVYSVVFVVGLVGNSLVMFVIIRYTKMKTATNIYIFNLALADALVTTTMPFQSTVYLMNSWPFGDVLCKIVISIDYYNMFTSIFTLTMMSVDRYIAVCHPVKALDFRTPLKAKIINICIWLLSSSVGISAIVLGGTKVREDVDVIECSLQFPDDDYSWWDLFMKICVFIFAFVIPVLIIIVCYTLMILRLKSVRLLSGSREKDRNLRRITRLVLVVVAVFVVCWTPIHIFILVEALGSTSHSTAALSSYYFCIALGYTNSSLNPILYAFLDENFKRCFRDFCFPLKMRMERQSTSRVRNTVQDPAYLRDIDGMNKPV

For assay [8], the target named is Opioid receptors; mu & kappa (Homo sapiens) (UniProt P41145+P35372). Put plainly: Ratio of Ke value to kappa receptor to that of mu receptor. The class given is protein assay. The gist of the method: as §2
Opioid receptors; mu & kappa (Homo sapiens), sequence (P35372 whole entry, looked up): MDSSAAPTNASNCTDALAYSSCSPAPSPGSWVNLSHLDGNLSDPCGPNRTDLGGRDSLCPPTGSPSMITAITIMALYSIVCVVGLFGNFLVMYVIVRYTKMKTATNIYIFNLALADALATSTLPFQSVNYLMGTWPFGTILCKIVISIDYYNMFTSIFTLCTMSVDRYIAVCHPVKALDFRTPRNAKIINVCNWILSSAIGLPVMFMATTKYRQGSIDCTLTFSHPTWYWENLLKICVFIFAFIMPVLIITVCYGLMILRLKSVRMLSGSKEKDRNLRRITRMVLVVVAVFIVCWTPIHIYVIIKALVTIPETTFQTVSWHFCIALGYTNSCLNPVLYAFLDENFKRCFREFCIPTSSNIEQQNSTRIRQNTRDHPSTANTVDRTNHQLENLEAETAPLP
Opioid receptors; mu & kappa (Homo sapiens), sequence (P41145 whole entry, looked up): as the sequence (P41145 whole entry, looked up) above

Mu-type opioid receptor (Cavia porcellus), sequence (P97266 whole entry): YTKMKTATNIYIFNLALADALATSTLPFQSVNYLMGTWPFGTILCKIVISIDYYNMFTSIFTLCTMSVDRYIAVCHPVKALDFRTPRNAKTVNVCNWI
Delta-type opioid receptor (Mus musculus), sequence (P32300 whole entry): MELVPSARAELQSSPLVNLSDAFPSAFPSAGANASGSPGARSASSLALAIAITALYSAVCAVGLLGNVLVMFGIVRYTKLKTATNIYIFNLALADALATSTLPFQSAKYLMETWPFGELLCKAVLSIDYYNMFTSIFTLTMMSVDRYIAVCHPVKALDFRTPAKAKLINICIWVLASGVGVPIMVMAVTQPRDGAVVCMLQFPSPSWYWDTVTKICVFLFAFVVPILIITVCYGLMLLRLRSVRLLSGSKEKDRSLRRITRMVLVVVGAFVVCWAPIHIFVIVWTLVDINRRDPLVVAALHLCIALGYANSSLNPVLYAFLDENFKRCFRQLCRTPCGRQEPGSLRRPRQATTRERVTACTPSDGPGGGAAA
Kappa-type opioid receptor (Cavia porcellus), sequence (P41144 whole entry): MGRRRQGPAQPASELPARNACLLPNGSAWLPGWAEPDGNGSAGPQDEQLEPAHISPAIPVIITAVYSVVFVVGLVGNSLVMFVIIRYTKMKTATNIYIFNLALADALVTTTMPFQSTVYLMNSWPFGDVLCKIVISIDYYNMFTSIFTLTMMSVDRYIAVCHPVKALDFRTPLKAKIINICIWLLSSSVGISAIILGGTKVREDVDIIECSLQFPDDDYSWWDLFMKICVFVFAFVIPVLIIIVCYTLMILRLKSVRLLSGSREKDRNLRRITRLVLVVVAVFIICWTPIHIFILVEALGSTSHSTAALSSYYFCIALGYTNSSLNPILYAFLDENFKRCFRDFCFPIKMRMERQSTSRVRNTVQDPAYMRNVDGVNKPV

For the compound `Oc1ccc2c3c1O[C@H]1c4[nH]c5c(c4C[C@@]4(O)[C@@H](C2)N(CC2CC2)CC[C@]314)C[C@@]1(O)[C@H]2Cc3ccc(O)c4c3[C@@]1(CCN2CC1CC1)[C@H]5O4`, the Fana in [1] was 1.
As for `N#CN=C(N)Nc1ccc2[nH]c3c(c2c1)C[C@@]1(O)C2Cc4ccc(O)c5c4[C@@]1(CCN2CC1CC1)[C@H]3O5`, the Ki came to 0.27 nM in [2], 2.48 nM in assay [3] and 4.04 nM at Mu-type opioid receptor.
`N#CN/C(N)=N/c1ccc2[nH]c3c(c2c1)C[C@@]1(O)C2Cc4ccc(O)c5c4[C@@]1(CCN2CC1CC1)[C@H]3O5`: the Ke came to 3.13 nM in [4], 9.08 nM in [5] and 16.1 nM in assay [6]. Moreover, the Fana in assay [1] worked out at 2.25. Also, the results for the Selectivity in assay [7] and in assay [8] were 3 and 5, respectively.
With `N=C(N)Nc1ccc2[nH]c3c(c2c1)C[C@@]1(O)[C@H]2Cc4ccc(O)c5c4[C@@]1(CCN2CC1CC1)[C@H]3O5` [GUANIDINONALTRINDOLE], in [1], the Fana was 0.75. The Ki in [2] was 0.09 nM; in assay [3], 12.9 nM; on Mu-type opioid receptor, 9.23 nM. The values for the Selectivity in [7] and in assay [8] were 799 and 208, respectively.
